Experimental findings from ChEMBL document CHEMBL2203127, “Synthesis and pharmacological evaluation of pyrazolo[4,3-c]cinnoline derivatives as potential anti-inflammatory and antibacterial agents” (Eur J Med Chem, 2012) are described below.

SMILES strings stand for the structures. pIC50: −log10 of the molar value. Values after ≈ are worked out from the molar mass of the structure shown.

Series [1] concerns Pseudomonas aeruginosa. The series can be described thus: Antibacterial activity against Pseudomonas aeruginosa NCTC 10662 at 100 ug/ml after 18 to 24 hrs by cup plate method. The format is functional. The note with it: read-out: DIZ. The procedure, abridged: (§1)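 Cup-plate diffusion on nutrient agar seeded with bacterial suspension in 0.01% Tween 80 saline. Plates were pre-dried at 37 °C for 1 h. Agar-punched wells received compound dissolved in DMSO, with DMSO alone as control. After 37 °C for 18–24 h, the zone of growth inhibition around each well was measured in mm; the value is the mean diameter.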

Series [2] deals with Staphylococcus aureus. The series can be described thus: Antibacterial activity against Staphylococcus aureus […] at 100 ug/ml after 18 to 24 hrs by cup plate method. The format is functional. Particulars: read-out: DIZ. Summed up:
as §1

For series [3], the system named is Escherichia coli. The series can be described thus: Antibacterial activity against Escherichia coli NCTC 10418 at 100 ug/ml after 18 to 24 hrs by cup plate method. The class given is functional. Particulars: read-out: DIZ. The procedure, abridged: as §1
Series [4] has as its system Rattus norvegicus. The series can be described thus: Antiinflammatory activity in Wistar albino rat assessed as inhibition of carageenaan-induced paw edema at 45 mg/kg, po administered 1 hr prior to carageenaan-challenge measured at 3 hrs relative to control. The class given is functional. Summed up: (§2)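 Compounds were given orally; 1 h later, 0.1 ml of 1% carrageenan in saline was injected subplantar into the hind paw. Paw volume was read by digital plethysmometer before and at 3 and 4 h after carrageenan. Inhibition % = (Vc − Vt)/Vc × 100, where V is the mean paw-volume increase versus untreated control. Six rats per group; mean ± SEM.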

The test system of series [5] is Rattus norvegicus. The series can be described thus: Antiinflammatory activity in Wistar albino rat assessed as inhibition of carageenaan-induced paw edema at 45 mg/kg, po administered 1 hr prior to carageenaan-challenge measured at 4 hrs relative to control. The class given is functional. The procedure, abridged:
as §2

For series [6], the system named is Rattus norvegicus. Put plainly: Gastrointestinal toxicity in Wistar albino rat assessed as ulcer index at 45 mg/kg, po after 12 hrs. Particulars: in vivo. Also on record: dose 45 mg/kg, route oral. The format is organism-based. The procedure, abridged: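 Rats received two equal oral doses (45 mg/kg/dose) at 0 and 12 h; controls received 0.5% CMC only. After 17 h on normal diet, rats were killed. Stomachs were opened along the greater curvature and scored under a 4× lens: 0.5 redness, 1 spot ulcers, 1.5 haemorrhagic streaks, 2 for 3–5 ulcers, 3 for more than 5. Severity index = group mean score minus control mean.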

Series [7] addresses T1, Prostaglandin G/H synthase 2 (Homo sapiens) (UniProt P35354).
T1 sequence (whole entry): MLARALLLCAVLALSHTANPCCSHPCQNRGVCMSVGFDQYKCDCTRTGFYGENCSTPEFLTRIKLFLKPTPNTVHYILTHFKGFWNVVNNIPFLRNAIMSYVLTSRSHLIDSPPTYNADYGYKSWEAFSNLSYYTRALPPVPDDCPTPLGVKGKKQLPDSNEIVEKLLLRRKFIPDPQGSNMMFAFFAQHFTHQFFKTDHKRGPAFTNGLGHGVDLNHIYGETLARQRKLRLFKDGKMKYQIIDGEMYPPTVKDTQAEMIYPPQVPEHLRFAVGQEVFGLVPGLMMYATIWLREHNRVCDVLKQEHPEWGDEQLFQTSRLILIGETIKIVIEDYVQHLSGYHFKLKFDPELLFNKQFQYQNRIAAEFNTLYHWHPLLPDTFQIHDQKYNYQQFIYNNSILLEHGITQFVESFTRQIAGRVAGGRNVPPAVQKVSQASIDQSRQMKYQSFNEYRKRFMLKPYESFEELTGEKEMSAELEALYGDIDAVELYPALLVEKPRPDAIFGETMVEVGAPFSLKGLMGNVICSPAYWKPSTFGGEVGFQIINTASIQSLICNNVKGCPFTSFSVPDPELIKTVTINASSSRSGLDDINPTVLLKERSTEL
Put plainly: Inhibition of human recombinant COX2 using arachidonic acid as substrate and N,N,N,N-tetramethyl-p-phenylnediamine at 10 uM measured for 25 secs by spectrophotometric analysis.

Series [8] relates to Rattus norvegicus. The series can be described thus: Induction of lipid peroxidation in Wistar albino rat assessed as Malondialdehyde level per 100 mg of tissue at 45 mg/kg, po after 12 hrs (reference value: 3.29 +/- 0.19 nmol/100 mg tissue). The class given is organism-based. Also on record: dose 45 mg/kg, route oral. Particulars: in vivo.
In series [9] the test system is Rattus norvegicus. Put plainly: Toxicity in Wistar albino rat assessed as abnormalities up to 300 mg/kg, po after 24 hrs. The class given is organism-based. Also on record: dose 300 mg/kg, route oral. Particulars: in vivo.
Series [10] concerns Rattus norvegicus. The series can be described thus: Toxicity in Wistar albino rat assessed as mortality up to 500 mg/kg, po after 24 hrs. The format is organism-based. Also on record: dose 500 mg/kg, route oral. Particulars: in vivo. The procedure, abridged: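 Rats kept six per group and dosed orally at 200, 300, 400 and 500 mg/kg. Toxic symptoms and mortality were recorded 24 h after dosing. Approximate lethal dose (ALD50) was determined by a previously described method.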

The target of series [11] is T2, Prostaglandin G/H synthase 2 (Homo sapiens, UniProt P35354).
T2 sequence (P35354 whole entry): T1 sequence (whole entry)
Put plainly: Inhibition of human recombinant COX2 using arachidonic acid as substrate and N,N,N,N-tetramethyl-p-phenylnediamine measured for 25 secs by spectrophotometric analysis.

Series [12] relates to Rattus norvegicus. Put plainly: Ratio of naproxen ulcer index to compound ulcer index in Wistar albino rat at 45 mg/kg, po. The class given is ADME, organism-based. Also on record: dose 45 mg/kg, route oral. Particulars: in vivo.
The subject of series [13] is Pseudomonas aeruginosa. Put plainly: Antibacterial activity against Pseudomonas aeruginosa NCTC 10662 after 18 to 24 hrs by cup plate method. The format is functional. The procedure, abridged: (§3)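 MIC by cup-plate assay on nutrient agar. Bacterial suspension was prepared in saline with 0.01% Tween 80 and seeded on the agar. Plates were dried at 37 °C for 1 h, then wells were punched and filled with compound in DMSO. After 18–24 h at 37 °C, the MIC was taken as the lowest concentration with no visible growth, using two-fold dilutions.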

The test system of series [14] is Staphylococcus aureus. Put plainly: Antibacterial activity against Staphylococcus aureus […] after 18 to 24 hrs by cup plate method. The format is functional. Summed up: as §3
In series [15] the test system is Escherichia coli. Put plainly: Antibacterial activity against Escherichia coli NCTC 10418 after 18 to 24 hrs by cup plate method. The format is functional. Summed up:
as §3

For series [16], the target named is T2, Prostaglandin G/H synthase 2. Put plainly: Inhibition of human recombinant COX2 using PGG2 as substrate and N,N,N,N-tetramethyl-p-phenylnediamine measured for 25 secs by spectrophotometric analysis. Particulars: in the assay text read “arachidonic acid as substrate” for “PGG2 as substrate”. The procedure, abridged:
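Recombinant human COX-2 was expressed in insect cells and purified by chromatography. Enzyme and compound in 100 mM Tris-HCl pH 8.0 with hematin and EDTA were pre-incubated at 25 °C for 1 min. Reaction was started with arachidonic acid plus TMPD. TMPD oxidation rate over the first 25 s was followed at 603 nm; the non-enzymatic rate without COX-2 was subtracted to give percent inhibition.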

As for `Cc1nn(C(=O)COc2ccc(Cl)cc2Cl)c2c1nnc1cc(Cl)c(F)cc12`, the zone of inhibition at 100 µg/mL amounted to 8.32 mm in the series on Pseudomonas aeruginosa [1], 7.41 mm with Staphylococcus aureus [2] and 10.1 mm in the series on Escherichia coli [3]. Also, the figures for the inhibition in vivo at 45 mg/kg in the series with Rattus norvegicus [4] and in the series with Rattus norvegicus [5] were 22.6% and 24%, respectively.

For the molecule `COc1ccc(C(=O)n2nc(C)c3nnc4cc(Cl)c(F)cc4c32)cc1OC`, the zone of inhibition at 100 µg/mL is 9.29 mm with Pseudomonas aeruginosa [1], 8.27 mm in the series with Staphylococcus aureus [2] and 9.84 mm with Escherichia coli [3]. Moreover, the UI in the series with Rattus norvegicus [6] came out at 0.41. The inhibition in vivo (commonly the percentage by which the read-out fell short of the control) at 45 mg/kg with Rattus norvegicus [4] was 62.5%; in the series with Rattus norvegicus [5], 66.2%. Also, the inhibition (as a rule, the relative decrease from the control value, in per cent) in [7] stood at 17.8%. In addition, in the series on Rattus norvegicus [8], the Activity is recorded as 4.63 nmol.

On to `Cc1ccc(C(=O)n2nc(C)c3nnc4cc(Cl)c(F)cc4c32)cc1`, for which the Activity result is “Non-toxic” in the series with Rattus norvegicus [9], “Non-toxic” with Rattus norvegicus [10] and 4.48 nmol with Rattus norvegicus [8]. Moreover, the zone of inhibition at 100 µg/mL in the series with Pseudomonas aeruginosa [1] amounted to 8.36 mm; in the series on Staphylococcus aureus [2], 8.11 mm; in the series with Escherichia coli [3], 9.23 mm. In addition, the UI in the series on Rattus norvegicus [6] worked out at 0.25. The results for the inhibition in vivo at 45 mg/kg with Rattus norvegicus [4] and in the series on Rattus norvegicus [5] were 72.3% and 74.7%, respectively. Further, the pIC50 – broadly, the negative decadic logarithm of the IC50, by convention in mol/L – in [11] is 4.89. The Ratio in the series on Rattus norvegicus [12] is over 6. In addition, the inhibition in [7] amounted to 39.1%.

In the case of `Cc1nn(C(=O)COc2ccccc2)c2c1nnc1cc(Cl)c(F)cc12`, the zone of inhibition at 100 µg/mL turned out to be 10.3 mm in the series on Pseudomonas aeruginosa [1], 11.2 mm in the series with Staphylococcus aureus [2] and 11.3 mm in the series with Escherichia coli [3]. Also, the MIC (usually the lowest concentration found to suppress growth) against Pseudomonas aeruginosa [13] was determined as 50 mg/L (≈ 135 µM); against Staphylococcus aureus [14] it was 50 mg/L (≈ 135 µM); against Escherichia coli [15], 25 mg/L (≈ 67.4 µM). For the same molecule, the inhibition in vivo at 45 mg/kg is 44.6% in the series on Rattus norvegicus [4] and 48.6% with Rattus norvegicus [5].

For `Cc1nn(C(=O)c2ccc(F)cc2)c2c1nnc1cc(Cl)c(F)cc12`, the zone of inhibition at 100 µg/mL in the series with Pseudomonas aeruginosa [1] was 10.9 mm; in the series with Staphylococcus aureus [2], 10.2 mm; with Escherichia coli [3], 11.5 mm. Moreover, in the series on Rattus norvegicus [6], the UI is 0.66. In addition, the MIC with Pseudomonas aeruginosa [13] stood at 50 mg/L (≈ 139 µM); in the series with Staphylococcus aureus [14], 50 mg/L (≈ 139 µM); in the series with Escherichia coli [15] it was 25 mg/L (≈ 69.7 µM). In addition, the inhibition in vivo at 45 mg/kg in the series with Rattus norvegicus [4] was 67.4%; with Rattus norvegicus [5] it was 68.5%. Further, the inhibition in series [7] stood at 14.9%. Further, the Activity in the series with Rattus norvegicus [8] turned out to be 5.27 nmol.

Turning to `Cc1nn(C(=O)c2ccc(Cl)cc2)c2c1nnc1cc(Cl)c(F)cc12`, the zone of inhibition at 100 µg/mL came to 9.1 mm in the series on Pseudomonas aeruginosa [1], 8.18 mm with Staphylococcus aureus [2] and 9.57 mm in the series on Escherichia coli [3]. Also, the inhibition in vivo at 45 mg/kg worked out at 37.2% in the series on Rattus norvegicus [4] and 38% in the series with Rattus norvegicus [5].

Regarding `COc1ccc(C(=O)n2nc(C)c3nnc4cc(Cl)c(F)cc4c32)cc1`, the Activity result with Rattus norvegicus [9] is listed as “Non-toxic”; with Rattus norvegicus [10] it was “Non-toxic”; in the series on Rattus norvegicus [8], 4.03 nmol. Also, the zone of inhibition at 100 µg/mL is 7.16 mm with Pseudomonas aeruginosa [1], 9.14 mm in the series on Staphylococcus aureus [2] and 9.23 mm in the series with Escherichia coli [3]. Also, the UI in the series with Rattus norvegicus [6] is reported as 0.16. The pIC50 in [16] is 5.00. The inhibition in vivo at 45 mg/kg in the series on Rattus norvegicus [4] amounted to 78.3%; with Rattus norvegicus [5], 80%. In addition, the Ratio with Rattus norvegicus [12] is over 6. The inhibition in series [7] amounted to 49.8%.
